Data as given in ChEMBL document CHEMBL3739344, “A novel class of negative allosteric modulators of NMDA receptor function” (Bioorg Med Chem Lett, 2015).
Converted amounts (≈) assume the structure as drawn. The source made the active and inactive calls. The rule behind the calls is not given here.

Key:
[1] = target: T1, Glutamate NMDA receptor; Grin1/Grin2a (Rattus norvegicus) (UniProt P35439+Q00959); assay: Noncompetitive negative allosteric modulation of rat GluN1a/GluN2A receptor expressed in Xenopus laevis oocytes assessed as suppression of 100 uM glutamate and 300 uM glycine induced-current at 5 uM by voltage clamp recording method relative to control; format: cell-based
In short: (§1)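 Oocytes expressing GluN1 with GluN2A, 2B, 2C or 2D, two-electrode voltage clamp. Inhibition by 5 µM compound of currents evoked by 100 µM glutamate plus 30 µM glycine, compared with inhibition when glutamate was raised to 1000 µM or glycine to 300 µM. Mean ±SEM from 4–6 oocytes.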

[2] = target: T2, Glutamate NMDA receptor; Grin1/Grin2b (Rattus norvegicus) (UniProt P35439+Q00960); assay: Negative allosteric modulation of rat GluN1a/GluN2B receptor expressed in Xenopus laevis oocytes assessed as suppression of 100 uM glutamate and 30 uM glycine induced-current at saturating compound level by voltage clamp recording method; format: cell-based
In short: (§2)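 Rat GluN1-1a cRNA co-injected with GluN2A, 2B, 2C or 2D cRNA into Xenopus oocytes; expression 1–3 days at 16–19 °C. Two-electrode voltage clamp. Currents evoked by 100 µM glutamate plus 30 µM glycine, alone and then with rising inhibitor concentrations. […] 4–17 oocytes from ≥2 frogs.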

[3] = target: T1, Glutamate NMDA receptor; Grin1/Grin2a (Rattus norvegicus); assay: Negative allosteric modulation of rat GluN1a/GluN2A receptor expressed in Xenopus laevis oocytes assessed as suppression of 100 uM glutamate and 30 uM glycine induced-current at saturating compound level by voltage clamp recording method; format: cell-based; in short: as §2
Primary neuron = assay: Neuroprotective activity in rat primary hippocampal neurons assessed as 100 uM NMDA and 30 uM glycine induced LDH release in media at 30 uM after 20 to 24 hrs by spectrophotometric analysis; format: functional, cell-based
In short: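 Primary rat hippocampal neurons kept 7–10 days in vitro at 37 °C. Challenged for 1 h with Mg2+-free medium containing 100 µM NMDA plus 30 µM glycine, with or without […], then returned to normal medium. LDH activity in the supernatant read spectrophotometrically 20–24 h later and expressed relative to vehicle-treated cells. Triplicates from 6 independent experiments.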

[4] = target: Ionotropic glutamate receptor NMDA 1/2D (Rattus norvegicus, UniProt P35439+Q62645); assay: Negative allosteric modulation of rat GluN1a/GluN2D receptor expressed in Xenopus laevis oocytes assessed as suppression of 100 uM glutamate and 30 uM glycine induced-current by voltage clamp recording method; format: cell-based; in short: as §2
[5] = target: Glutamate NMDA receptor; Grin1/Grin2a (Rattus norvegicus, UniProt P35439+Q00959); assay: Negative allosteric modulation of rat GluN1a/GluN2A receptor expressed in Xenopus laevis oocytes assessed as suppression of 100 uM glutamate and 30 uM glycine glycine induced-current by voltage clamp recording method; format: cell-based; in short: as §2
[6] = target: T3, Glutamate NMDA receptor; Grin1/Grin2c (Rattus norvegicus) (UniProt P35439+Q00961); assay: Noncompetitive negative allosteric modulation of rat GluN1a/GluN2C receptor expressed in Xenopus laevis oocytes assessed as suppression of 100 uM glutamate and 300 uM glycine induced-current at 5 uM by voltage clamp recording method relative to control; format: cell-based; in short: as §1
[7] = target: T2, Glutamate NMDA receptor; Grin1/Grin2b (Rattus norvegicus); assay: Noncompetitive negative allosteric modulation of rat GluN1a/GluN2B receptor expressed in Xenopus laevis oocytes assessed as suppression of 1000 uM glutamate and 30 uM glycine induced-current at 5 uM by voltage clamp recording method relative to control; format: cell-based; in short: as §1
[8] = target: T3, Glutamate NMDA receptor; Grin1/Grin2c (Rattus norvegicus); assay: (§3) Negative allosteric modulation of rat GluN1a/GluN2C receptor expressed in Xenopus laevis oocytes assessed as suppression of 100 uM glutamate and 30 uM glycine induced-current at -60 to +60 mV at 3 uM by voltage clamp recording method in absence of Mg2+; format: cell-based
In short: (§4)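 GluN1/GluN2C receptors in Xenopus oocytes, two-electrode voltage clamp in Mg2+-free solution. Currents evoked by maximally effective glutamate plus glycine, without and with 3 µM inhibitor, recorded at membrane potentials from −60 to +60 mV. Reversal potential taken from the current–voltage relationship (3rd-order polynomial fit). n = 5 oocytes, mean ±SEM.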

[9] = target: T4, Ionotropic glutamate receptor NMDA 1/2D (Rattus norvegicus) (UniProt P35439+Q62645); assay: Noncompetitive negative allosteric modulation of rat GluN1a/GluN2D receptor expressed in Xenopus laevis oocytes assessed as suppression of 1000 uM glutamate and 30 uM glycine induced-current at 5 uM by voltage clamp recording method relative to control; format: cell-based; in short: as §1
[10] = target: Glutamate NMDA receptor; Grin1/Grin2b (Rattus norvegicus, UniProt P35439+Q00960); assay: Negative allosteric modulation of rat GluN1a/GluN2B receptor expressed in Xenopus laevis oocytes assessed as suppression of 100 uM glutamate and 30 uM glycine induced-current by voltage clamp recording method; format: cell-based; in short: as §2
[11] = target: T1, Glutamate NMDA receptor; Grin1/Grin2a (Rattus norvegicus); assay: Noncompetitive negative allosteric modulation of rat GluN1a/GluN2A receptor expressed in Xenopus laevis oocytes assessed as suppression of 1000 uM glutamate and 30 uM glycine induced-current at 5 uM by voltage clamp recording method relative to control; format: cell-based; in short: as §1
[12] = target: T4, Ionotropic glutamate receptor NMDA 1/2D (Rattus norvegicus); assay: Negative allosteric modulation of rat GluN1a/GluN2D receptor expressed in Xenopus laevis oocytes assessed as suppression of 100 uM glutamate and 30 uM glycine induced-current at saturating compound level by voltage clamp recording method; format: cell-based; in short: as §2
[13] = target: T3, Glutamate NMDA receptor; Grin1/Grin2c (Rattus norvegicus); assay: Negative allosteric modulation of rat GluN1a/GluN2C receptor expressed in Xenopus laevis oocytes assessed as suppression of 100 uM glutamate and 30 uM glycine induced-current at saturating compound level by voltage clamp recording method; format: cell-based; in short: as §2
[14] = target: T3, Glutamate NMDA receptor; Grin1/Grin2c (Rattus norvegicus); assay: as §3, with “Voltage-independent negative” for “Negative”, “mean reverse potential” for “suppression”, “Mg2+ (Rvb=-13+/-0.6 mV)” for “Mg2+”; format: cell-based; in short: as §4
[15] = target: Glutamate NMDA receptor (Rattus norvegicus) (UniProt P35439+Q00959+Q00960+Q00961+Q62645+Q8VHN2+Q9R1M7); assay: Negative allosteric modulation of NMDA receptor in rat cerebellar granule cells assessed as suppression of 100 uM glutamate and 30 uM glycine induced-current at 30 uM cotreated with 100 uM NMDA and 50 uM glycine by patch clamp recording method
In short: (§5)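 Primary cerebellar granule cell cultures from P6–8 rats, whole-cell patch clamp at a holding potential of −70 mV. NMDA receptor currents evoked by 100 µM NMDA plus 30 µM glycine (50 µM glycine in the example trace), with the inhibitor co-applied at various concentrations. Steady-state inhibition averaged over n = 5 cells and fitted with the Hill equation.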

Glutamate NMDA receptor = assay: Negative allosteric modulation of NMDA receptor in rat cerebellar granule cells assessed as suppression of 100 uM glutamate and 30 uM glycine induced-current cotreated with 100 uM NMDA and 50 uM glycine by patch clamp recording method; in short: as §5
[16] = target: T2, Glutamate NMDA receptor; Grin1/Grin2b (Rattus norvegicus); assay: Noncompetitive negative allosteric modulation of rat GluN1a/GluN2B receptor expressed in Xenopus laevis oocytes assessed as suppression of 100 uM glutamate and 300 uM glycine induced-current at 5 uM by voltage clamp recording method relative to control; format: cell-based; in short: as §1
[17] = target: T3, Glutamate NMDA receptor; Grin1/Grin2c (Rattus norvegicus); assay: Noncompetitive negative allosteric modulation of rat GluN1a/GluN2C receptor expressed in Xenopus laevis oocytes assessed as suppression of 1000 uM glutamate and 30 uM glycine induced-current at 5 uM by voltage clamp recording method relative to control; format: cell-based; in short: as §1
[18] = target: Glutamate NMDA receptor; Grin1/Grin2c (Rattus norvegicus, UniProt P35439+Q00961); assay: Negative allosteric modulation of rat GluN1a/GluN2C receptor expressed in Xenopus laevis oocytes assessed as suppression of 100 uM glutamate and 30 uM glycine induced-current by voltage clamp recording method; format: cell-based; in short: as §2
[19] = Solubility of compound in TEVC electrophysiological solution at 3.25 to 100 uM by nephelometric method; format: physicochemical
In short: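 Nephelometry measuring forward light scattering of each compound at 3.25–100 µM in TEVC recording solution. Maximum solubility taken as the intersection point of a linear segmental regression. Mean of n = 2 in quadruplicate.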

[20] = target: T4, Ionotropic glutamate receptor NMDA 1/2D (Rattus norvegicus); assay: Noncompetitive negative allosteric modulation of rat GluN1a/GluN2D receptor expressed in Xenopus laevis oocytes assessed as suppression of 100 uM glutamate and 300 uM glycine induced-current at 5 uM by voltage clamp recording method relative to control; format: cell-based; in short: as §1

inhibition [1]: Active
inhibition [2]: 70%
inhibition [3]: 88%
IC50 [4]: 0.4 µM
IC50 [5]: 0.9 µM
inhibition [6]: Active
inhibition [7]: Active
inhibition [8]: Active
inhibition [9]: Active
IC50 [10]: 2.2 µM
inhibition [11]: Active
inhibition [12]: 76%
inhibition [13]: 80%
Activity [14]: -11.9 mV
inhibition [15]: Active
IC50 (Glutamate NMDA receptor): 3.4 µM
inhibition [16]: Active
inhibition [17]: Active
IC50 [18]: 0.7 µM
solubility kinetic [19]: 43 µM (≈ 17 µg/mL)
inhibition [20]: Active
SMILES: CCOC(=O)c1c(NC(=O)CC2SC(N)=NC2=O)sc2c1CCC(C)C2 (racemic)
Activity (Primary neuron): Active
